According to ChEMBL document CHEMBL5653606 (J Pharmacol Exp Ther, 2011):
Active and inactive are the calls of the source.

Experiments:
[1] = molecular target: T1, Fatty-acid amide hydrolase 1 (Homo sapiens, UniProt O00519); assay: Inhibition of human FAAH assessed as kinact/Ki ratio incubated for 1 min in presence of glutamate dehydrogenase by 384-well format microplate reader assay
T1 sequence (O00519 whole entry): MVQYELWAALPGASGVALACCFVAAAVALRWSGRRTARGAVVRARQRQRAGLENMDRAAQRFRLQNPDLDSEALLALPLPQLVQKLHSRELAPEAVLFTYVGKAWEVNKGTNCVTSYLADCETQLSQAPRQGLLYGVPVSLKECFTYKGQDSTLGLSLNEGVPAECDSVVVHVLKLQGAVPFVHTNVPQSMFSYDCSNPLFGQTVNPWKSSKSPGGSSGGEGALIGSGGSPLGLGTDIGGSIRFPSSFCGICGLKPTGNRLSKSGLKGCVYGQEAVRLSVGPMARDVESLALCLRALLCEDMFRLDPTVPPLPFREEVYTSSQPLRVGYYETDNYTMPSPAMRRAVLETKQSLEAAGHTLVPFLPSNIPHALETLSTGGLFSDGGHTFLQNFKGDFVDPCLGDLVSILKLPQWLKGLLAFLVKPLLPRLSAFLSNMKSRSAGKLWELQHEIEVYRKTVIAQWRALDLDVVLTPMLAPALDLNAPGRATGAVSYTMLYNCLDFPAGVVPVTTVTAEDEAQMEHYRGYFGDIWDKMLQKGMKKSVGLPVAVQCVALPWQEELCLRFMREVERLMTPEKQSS

[2] = Plasma concentration in rat at 1 mg/kg, po administered for 4 hrs by LC/MS analysis; type: ADME, organism-based
How it was run: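 Male Sprague-Dawley rats received a single oral dose of 1 mg/kg. Plasma (ng/ml) and brain (ng/g tissue) drug levels were measured at 1, 2, 4, 8 and 24 h after dosing.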

[3] = Brain concentration in rat at 1 mg/kg, po administered for 4 hrs by LC/MS analysis; type: ADME, organism-based; conditions: read-out: Ct
How it was run: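 Rats dosed orally at 1 mg/kg. Plasma and brain concentrations measured at 1, 2, 4, 8 and 24 h.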

[4] = Plasma concentration in rat at 5 mg/kg, po by LC/MS analysis; type: ADME, organism-based; conditions: in vivo
[5] = molecular target: T2, Fatty-acid amide hydrolase 1 (Rattus norvegicus) (UniProt P97612); assay: In vivo inhibition of FAAH in CFA induced Sprague-Dawley rat WBC at 0.1 to 10 mg/kg, po relative to control; type: functional, organism-based; conditions: dose 0.1-10 mg/kg
T2 sequence (whole entry): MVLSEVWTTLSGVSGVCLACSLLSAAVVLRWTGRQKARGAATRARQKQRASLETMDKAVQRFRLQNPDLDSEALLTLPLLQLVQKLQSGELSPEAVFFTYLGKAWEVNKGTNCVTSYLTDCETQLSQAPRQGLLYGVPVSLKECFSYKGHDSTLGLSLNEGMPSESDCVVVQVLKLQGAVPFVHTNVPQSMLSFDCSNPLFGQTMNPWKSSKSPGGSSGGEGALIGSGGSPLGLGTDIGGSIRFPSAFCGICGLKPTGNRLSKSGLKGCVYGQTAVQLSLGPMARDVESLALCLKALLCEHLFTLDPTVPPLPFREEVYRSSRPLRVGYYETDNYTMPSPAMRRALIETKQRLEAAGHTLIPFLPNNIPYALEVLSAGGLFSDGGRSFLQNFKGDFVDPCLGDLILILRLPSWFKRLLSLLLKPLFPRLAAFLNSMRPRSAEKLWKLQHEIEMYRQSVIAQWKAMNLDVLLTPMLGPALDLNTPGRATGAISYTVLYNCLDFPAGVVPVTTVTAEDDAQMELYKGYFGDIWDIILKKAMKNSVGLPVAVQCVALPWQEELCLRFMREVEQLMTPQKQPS
How it was run: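 Brain and blood leukocyte membrane fractions from CFA rats after oral dosing. FAAH activity measured with 3H-labeled AEA substrate, quantifying released 3H-ethanolamine; n = 3 rats/group. Time course sampled at 1, 2, 4, 8, 24 h after 1 mg/kg.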

[6] = molecular target: T2, Fatty-acid amide hydrolase 1 (Rattus norvegicus); assay: In vivo inhibition of FAAH in CFA induced Sprague-Dawley rat brain assessed as elevation of NAE level at 0.1 to 10 mg/kg, po; type: functional, organism-based; conditions: dose 0.1-10 mg/kg
How it was run: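 Lipid (NAE) levels in rat brain and plasma measured by LC/MS after oral dosing in CFA rats; n = 3 rats/group. Time-course samples taken at 1, 2, 4, 8, 24 h after 1 mg/kg.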

Rattus norvegicus [7] = assay: Antihyperalgesic activity in CFA induced Sprague-Dawley rat assessed as partial reduction of mechanical allodynia at 3 mg/kg, po in presence of CB2 antagonist SR144528 by von frey test; type: functional, organism-based
How it was run: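 Male Sprague-Dawley rats (200–250 g) given 150 μl CFA (1 mg/ml in mineral oil) intraplantar in the hind paw. Mechanical paw withdrawal thresholds read with Von Frey hairs on day 5 postinjection. Dosed orally as nanocrystalline suspension in 2% polyvinylpyrrolidone/0.15% SDS in water, 10 ml/kg. PWTs taken 4 h postdose for dose-response, or at 1, 2, 4, 8, 24 h for time course.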

Rattus norvegicus [8] = assay: Antihyperalgesic activity in MIA induced Sprague-Dawley rat assessed as increased joint compression thresholds at 0.3 mg/kg, po administered once daily for 3 consecutive days and measured after 2 to 4 hrs; type: functional, organism-based; conditions: time 3.0 day
How it was run: (§1)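 Male Sprague-Dawley rats (220–270 g), isoflurane-anesthetized, given 2 mg MIA in 0.9% saline (50 μl) intra-articular into the knee. From day 14, oral dosing at 10 ml/kg once daily for 3 days in 4% 2-hydroxypropyl-β-cyclodextrin/1% ethanol in 0.01 M HCl. Celecoxib 30 mg/kg in 0.5% methylcellulose twice daily. Joint compression threshold by digital Randall-Selitto at 2 and 4 h postdose on days 1 and 3; n = 10/group.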

Rattus norvegicus [9] = assay: Antihyperalgesic activity in MIA induced Sprague-Dawley rat assessed as reduction in mechanical allodynia at 3 mg/kg, po administered for 1 day and measured after 2 to 4 hrs; type: functional, organism-based; how it was run: as §1
Rattus norvegicus [10] = assay: Antihyperalgesic activity in MIA induced Sprague-Dawley rat assessed as effect on pain behaviour in contralateral knee joint at 0.3 to 3 mg/kg, po administered once daily for 3 consecutive days; type: functional, organism-based; conditions: dose 0.3-3 mg/kg, time 3.0 day; how it was run: as §1
Mus musculus = assay: Antinociceptive activity in C57BL6/J mouse assessed as effect in catalepsy at 1 to 10 mg/kg, po administered for 4 hrs; type: functional, organism-based; conditions: dose 1-10 mg/kg
How it was run: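 Male C57BL/6J mice, 7 weeks old, n = 8/group, dosed orally at 1 or 10 mg/kg in PEG 300 (4 ml/kg). Tetrad tested 4 h postdose: locomotor activity, tail-immersion thermal nociception, catalepsy (assessed 60 s), body temperature. Means ± S.E.M. versus vehicle.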

IC50 [1]: 50.4 nM | concentration at 4 h [2]: 540 nM | concentration at 4 h [3]: 870 nM | concentration [4]: 2800 nM | inhibition [5]: 98% | inhibition [6]: Active
SMILES: O=C(Nc1cccnn1)N1CCC(=Cc2cccc(Oc3ccc(C(F)(F)F)cn3)c2)CC1
Activity (Rattus norvegicus [7]): Active | Activity (Rattus norvegicus [8]): Active | Activity (Rattus norvegicus [9]): Active | Activity (Rattus norvegicus [10]): inactive | Activity (Mus musculus): Non-Toxic
